Active and inactive are the calls of the source. The rule behind the calls is not given here.
What was measured:
[1] = test system: HeLa; experiment: Inhibition of PI3K in human HeLa cells assessed as reduction in EGF-stimulated AKT phosphorylation at T308 at 100 nM preincubated for 10 mins followed by EGF stimulation measured after 5 mins by Western blot analysis; assay type: cell-based
In short: (§1)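 HeLa cells serum-starved overnight, pretreated with compound for 10 min, then stimulated with EGF at 10 ng mL-1 for 5 min. Lysis in boiling SDS sample buffer, protein quantified, equal protein boiled 5 min and run on SDS-PAGE. Transfer to PVDF, Western blot for EGFR/pEGFR (Tyr1068), AKT/pAKT (Ser473, Thr308), ERK1/2/pERK1/2 (Thr202/Tyr204) and GAPDH, with ECL detection.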

[2] = molecular target: Epidermal growth factor receptor (Homo sapiens) (UniProt P00533); experiment: Inhibition of EGFR in human HeLa cells assessed as reduction in EGF-stimulated EGFR Y1068 phosphorylation at 100 nM preincubated for 10 mins followed by EGF stimulation measured after 5 mins by Western blot analysis; assay type: cell-based; in short: as §1
[3] = molecular target: Epidermal growth factor receptor (Homo sapiens) (UniProt P00533); experiment: Inhibition of EGFR in human HeLa cells assessed as reduction in EGF-stimulated ERK1/2 phosphorylation at T202/Y204 at 100 nM preincubated for 10 mins followed by EGF stimulation measured after 5 mins by Western blot analysis; assay type: cell-based; in short: as §1
[4] = test system: HeLa; experiment: Inhibition of PI3K in human HeLa cells assessed as reduction in EGF-stimulated AKT phosphorylation at S473 at 100 nM preincubated for 10 mins followed by EGF stimulation measured after 5 mins by Western blot analysis; assay type: cell-based; in short: as §1
[5] = test system: HeLa; experiment: Inhibition of PI3K in human HeLa cells assessed as reduction in EGF-stimulated AKT phosphorylation at T308 at 1 to 100 nM preincubated for 10 mins followed by EGF stimulation measured after 5 mins by Western blot analysis; assay type: cell-based
In short: (§2)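 HeLa cells were serum-starved overnight, pretreated with compound for 10 min, then stimulated with 10 ng mL-1 EGF for 5 min. Lysis was in boiling SDS sample buffer, with protein quantified at 660 nm. Equal protein was resolved by SDS-PAGE and Western blotted for pEGFR Tyr1068, pAKT Ser473/Thr308, and pERK1/2 Thr202/Tyr204 with total proteins and GAPDH, detected by ECL.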

[6] = test system: HeLa; experiment: Inhibition of PI3K in human HeLa cells assessed as reduction in EGF-stimulated AKT phosphorylation at S473 at 1 to 100 nM preincubated for 10 mins followed by EGF stimulation measured after 5 mins by Western blot analysis; assay type: cell-based; in short: as §2
[7] = Glutathione reactivity assessed as formation of (2S)-2-amino-5-((2R)-1-(carboxymethylamino)-3-(1-methoxy-3-oxo-3-(pyridin-2-yl)propylthio)-1-oxopropan-2-ylamino)-5-oxopentanoic acid in presence of pH 7.4 at 25 degC by NMR based method; assay type: physicochemical; settings: gsh
[8] = Glutathione reactivity assessed as formation of (2S)-2-amino-5-((2R)-1-(carboxymethylamino)-3-(1-methoxy-3-oxo-3-(pyridin-2-yl)propylthio)-1-oxopropan-2-ylamino)-5-oxopentanoic acid in presence of pH 7.4 at 37 degC by NMR based method; assay type: physicochemical; settings: gsh
[9] = Electrophilicity towards N-alpha-acetyl lysine in 100 mM pH 8.1 phosphate buffer assessed as 3-hydroxy-1-(pyridin-2-yl)prop-2-en-1-one formation using 10 fold excess N-alpha-acetyl lysine at 25 degC by NMR spectrscopy; assay type: physicochemical
In short: (§3)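 NMR kinetics of the model electrophile with and without Nα-acetyl lysine, set up as in the glutathione protocol. Phosphate-buffered D2O (100 mM) was at pH 8.1. Electrophile diluted from a 200 mM DMSO-d6 stock; lysine solution freshly prepared in the same buffer.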

[10] = Electrophilicity towards N-alpha-acetyl lysine in 100 mM pH 8.1 phosphate buffer assessed as (S)-2-acetamido-6-(3-oxo-3-(pyridin-2-yl)prop-1-enylamino)hexanoic acid formation using 10 fold excess N-alpha-acetyl lysine at 25 degC by NMR spectrscopy; assay type: physicochemical; in short: as §3
[11] = Electrophilicity towards N-alpha-acetyl lysine in 100 mM pH 7.4 phosphate buffer using 10 fold excess N-alpha-acetyl lysine at 25 degC by NMR spectrscopy; assay type: physicochemical
In short: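 Model electrophile with tenfold excess Nα-acetyl lysine in 100 mM phosphate buffer, pH 7.4, at 25 °C. Set up as in the glutathione NMR kinetics (1.0 mM electrophile from DMSO-d6 stock, buffered D2O).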

Sequence of Epidermal growth factor receptor (Homo sapiens) (P00533 whole entry): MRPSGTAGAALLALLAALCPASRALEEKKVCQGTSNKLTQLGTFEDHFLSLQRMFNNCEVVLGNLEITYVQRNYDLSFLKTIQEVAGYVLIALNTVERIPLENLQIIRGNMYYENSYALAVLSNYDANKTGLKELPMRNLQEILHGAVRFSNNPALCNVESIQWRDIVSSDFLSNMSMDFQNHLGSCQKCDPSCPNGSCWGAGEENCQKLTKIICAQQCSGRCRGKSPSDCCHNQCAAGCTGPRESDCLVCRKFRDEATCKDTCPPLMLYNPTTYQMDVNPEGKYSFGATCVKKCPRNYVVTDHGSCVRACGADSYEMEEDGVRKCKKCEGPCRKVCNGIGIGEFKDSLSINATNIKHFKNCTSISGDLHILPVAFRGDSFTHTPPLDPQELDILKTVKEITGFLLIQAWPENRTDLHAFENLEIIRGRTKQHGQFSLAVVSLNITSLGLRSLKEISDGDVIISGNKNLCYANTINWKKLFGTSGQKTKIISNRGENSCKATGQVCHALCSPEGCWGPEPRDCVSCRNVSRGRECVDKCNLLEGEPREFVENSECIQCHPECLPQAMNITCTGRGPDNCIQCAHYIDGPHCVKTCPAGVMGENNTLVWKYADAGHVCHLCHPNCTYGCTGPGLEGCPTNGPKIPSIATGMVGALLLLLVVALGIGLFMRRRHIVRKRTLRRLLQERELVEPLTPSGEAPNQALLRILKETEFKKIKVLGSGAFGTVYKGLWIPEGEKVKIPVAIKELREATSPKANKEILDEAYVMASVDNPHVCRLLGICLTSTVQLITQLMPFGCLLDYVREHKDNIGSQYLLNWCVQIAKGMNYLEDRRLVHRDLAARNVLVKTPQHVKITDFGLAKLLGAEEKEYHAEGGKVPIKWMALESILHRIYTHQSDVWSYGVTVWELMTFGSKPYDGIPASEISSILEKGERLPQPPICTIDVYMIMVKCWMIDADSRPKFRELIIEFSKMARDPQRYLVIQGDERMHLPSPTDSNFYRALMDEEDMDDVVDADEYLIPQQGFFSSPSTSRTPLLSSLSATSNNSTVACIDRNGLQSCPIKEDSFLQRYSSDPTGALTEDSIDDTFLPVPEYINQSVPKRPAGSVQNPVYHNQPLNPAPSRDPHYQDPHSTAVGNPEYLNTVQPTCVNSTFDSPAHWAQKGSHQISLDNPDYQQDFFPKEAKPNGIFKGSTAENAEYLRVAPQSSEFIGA

COC[C@H]1OC(=O)c2coc3c2[C@@]1(C)C1=C(C3=O)[C@@H]2CCC(=O)[C@@]2(C)C[C@H]1OC(C)=O
inhibition [1]: Active
inhibition [2]: inactive
inhibition [3]: inactive
inhibition [4]: Active

CC(C)C(=O)Nc1cc(N)c2c3c(cc(C(=O)CCO)nc13)C=N2
inhibition [5]: inactive
inhibition [6]: inactive

CO/C=C/C(=O)c1ccccn1
t1/2 [7]: 13 min
t1/2 [8]: 5.4 min
t1/2 [9]: 1440 min
t1/2 [10]: 60 min
Activity [11]: Not Active
